Assay [1] in a line: inhibitors of TNFa-induced NFkB p65 translocation, primary screen, imaging, HUVEC, MLSMR starter and 10KST1 sets (AID 438;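 active means inhibition above 20% together with a positive visual image hit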;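 further: compound added about 3h40 before a 20 min TNFalpha stimulation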;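 on inhibition: signal is the nuclear over cytoplasmic p65 intensity ratio per well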). The settings on record: HUVEC TNFa-induced p65 nuclear translocation; cell count: measured here: nuclei count (cytotoxicity indicator), at 2.08 µM; inhibition: at 2 µM, stronger effect = higher value, 0% TNFa-plus-vehicle, 100% no-TNFa wells.
The nature of assay [2]: endothelial E-selectin expression blockers – imaging, HUVEC, immunofluorescence, MLSMR starter and 10KST1 sets, primary screen (AID 487;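 active means visually confirmed hit in the image check and inhibition above 20%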;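 on inhibition: signal is fraction of cell area covered by stained E-selectin grains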;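 on nuclei count: 100% = median nuclei count of all wells on the same plate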). The settings on record: HUVEC TNFalpha-induced E-selectin immunofluorescence imaging, at 2 µM; inhibition: stronger effect = higher value; nuclei count: measured here: cell number, toxicity.
Assay [3] can be described thus: Primary imaging screen for DUSP6 inhibitors that restore phospho-Erk in transfected HeLa cells, chemical complementation (AID 609;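 active means compounds giving at least 50% inhibition in the cell-based MKP-3 phosphatase rescue imaging test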;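 on inhibition: phospho-Erk level distribution per well compared with pooled transfected vehicle control wells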). The conditions noted are these: HeLa MKP-3 transfected, phospho-Erk imaging KS statistic, at 10 µM, cells stimulated with TPA for 15 min.
In assay [4] the target is Dual specificity protein phosphatase 6 (Homo sapiens) (UniProt Q16828). Described as above. The settings on record: HeLa MKP-3 transfected, phospho-Erk imaging KS statistic; at 10 µM; stronger effect = higher value; cells stimulated with TPA for 15 min.
Dual specificity protein phosphatase 6 (Homo sapiens), sequence (Q16828 whole entry, looked up): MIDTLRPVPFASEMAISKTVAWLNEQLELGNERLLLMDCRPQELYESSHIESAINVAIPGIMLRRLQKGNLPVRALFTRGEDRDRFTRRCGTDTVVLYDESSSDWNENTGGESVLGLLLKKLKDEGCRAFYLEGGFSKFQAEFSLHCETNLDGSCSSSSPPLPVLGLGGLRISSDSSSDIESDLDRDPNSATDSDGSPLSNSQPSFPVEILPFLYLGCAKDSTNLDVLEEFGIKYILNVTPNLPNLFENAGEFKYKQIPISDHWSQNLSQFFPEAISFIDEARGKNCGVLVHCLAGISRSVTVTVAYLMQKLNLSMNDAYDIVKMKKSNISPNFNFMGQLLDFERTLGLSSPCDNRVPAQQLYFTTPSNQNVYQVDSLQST
Assay [5] has as its target Voltage-gated potassium channel subunit beta-2 (Rattus norvegicus) (UniProt P62483). Put plainly: inhibitors of rat Kvbeta2 reductase activity – biochemical, NADPH fluorescence, primary screen (AID 622;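 active means fluorescence slope higher than the sample average by over 3 SD, cut at about -0.22 in these data, passing the limit was not always enough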;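 further: slope of raw intensity against log time taken from 70 to 1610 s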). The conditions noted are these: recombinant KvBeta, 4-cyanobenzaldehyde reduction, at 10 µM, stronger effect = higher value.
For assay [6] the target is unchanged. In words: enhancers of rat Kvbeta2 NADPH turnover – biochemical, NADPH fluorescence, primary screen (AID 623).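 Further: fluorescence intensity change per second fitted from 20 to 320 s.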 The settings on record: Recombinant KvBeta, NADPH fluorescence decrease slope, 10 min; at 10 µM; stronger effect = lower value.
Assay [7] concerns the target Muscarinic acetylcholine receptor M4 (Homo sapiens) (UniProt P08173). In words: M4-linked GIRK flux change, two-sided – cell-based, HEK293 M4/GIRK, thallium flux, BTC-AM, M4 allosteric agonist project, primary screen (AID 625;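 active means fluorescence slope after compound addition differing from the mean of all tested samples at 99.7% confidence, mostly higher but some lower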;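 further: thallium influx through GIRK channels coupled to M4 in HEK293 cells with BTC-AM dye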). The conditions noted are these: at 10 µM, actives lie on both sides. The gist of the method:
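Material – HEK293 cells with M4 receptor and GIRK channels · Buffer or medium – pH 7.3 thallium assay buffer · Doses – one dose, 10 µM final · Timing – cells overnight at 37 °C, BTC-AM loading 1 h, reads 2 min total · Measured by – kinetic fluorescence with BTC-AM dye · Controls – carbachol and DMSO controls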

The nature of assay [8]: inhibitors of larval lipid processing in zebrafish, primary screen, whole organism, PED6 fluorescence, gall bladder and intestine (AID 686;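 active means a full or partial loss of lipid-probe fluorescence in the fish gall bladder, intestine or both, judged by eye; inactive means no fluorescence loss, or compound toxic to the fish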;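 further: larvae 5 to 7 days old with five fish per well; signal comes from phospholipase A2 cleavage of quenched PED6 carried via bile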). The conditions noted are these: Zebrafish larvae PED6 lipid processing, fluorescence scoring; screened at 20 µM (by protocol). The gist of the method: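 system = live zebrafish larvae aged 5-7 days, whole organism | probe or stimulus = ingested quenched lipid PED6 at 100 nM | doses = 20 µM single dose | timing = overnight exposure | detection = fluorescence microscopy with visual scoring of gall bladder and intestine | read-out = visual per-well fluorescence inhibition score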

Assay [9] in a line: loss of swimming-algae plug formation – whole organism, Chlamydomonas reinhardtii, WT vs cilia-less mutant, absorbance, 96-well, primary screen (AID 463189;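 active means inhibition at or above 50% relative to wild type and mutant plate controls; inactive means inhibition below 50%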;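 further: 0% = wild type cc124 cells in DMSO and 100% = ciliumless bld1 mutant cells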). The settings on record: Chlamydomonas reinhardtii gravitaxis, OD600 absorbance, 2 days; at 10 µM; stronger effect = higher value.
[10] abbreviates: measured here: cell density z-score.
The mark [11] stands for this setting: measured here: nuclear c-Myc green intensity z-score.
[12] abbreviates: measured here: nuclear pErk red intensity z-score, stronger effect = higher value.

The record followed here is PubChem BioAssay.

Active and inactive are the calls of the source.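 How the source made its calls, unless noted: active means NADPH fluorescence slope more negative than the mean of all samples by about 3 SD, 99.7% confidence; inactive means the rest.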

Muscarinic acetylcholine receptor M4 (Homo sapiens), sequence (P08173 whole entry, looked up): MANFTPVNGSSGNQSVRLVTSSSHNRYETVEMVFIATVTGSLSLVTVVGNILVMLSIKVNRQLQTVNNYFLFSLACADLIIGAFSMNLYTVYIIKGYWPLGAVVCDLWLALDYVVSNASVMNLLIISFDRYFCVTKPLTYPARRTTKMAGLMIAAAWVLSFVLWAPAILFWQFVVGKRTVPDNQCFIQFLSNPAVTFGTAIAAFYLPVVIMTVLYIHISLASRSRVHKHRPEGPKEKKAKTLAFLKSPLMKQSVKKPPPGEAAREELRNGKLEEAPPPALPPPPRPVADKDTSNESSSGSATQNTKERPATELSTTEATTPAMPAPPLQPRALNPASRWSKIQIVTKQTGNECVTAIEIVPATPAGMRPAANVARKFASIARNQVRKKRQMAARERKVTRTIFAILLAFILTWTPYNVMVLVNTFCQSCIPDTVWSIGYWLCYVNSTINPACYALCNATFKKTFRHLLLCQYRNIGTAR
Voltage-gated potassium channel subunit beta-2 (Rattus norvegicus), sequence (P62483 whole entry, looked up): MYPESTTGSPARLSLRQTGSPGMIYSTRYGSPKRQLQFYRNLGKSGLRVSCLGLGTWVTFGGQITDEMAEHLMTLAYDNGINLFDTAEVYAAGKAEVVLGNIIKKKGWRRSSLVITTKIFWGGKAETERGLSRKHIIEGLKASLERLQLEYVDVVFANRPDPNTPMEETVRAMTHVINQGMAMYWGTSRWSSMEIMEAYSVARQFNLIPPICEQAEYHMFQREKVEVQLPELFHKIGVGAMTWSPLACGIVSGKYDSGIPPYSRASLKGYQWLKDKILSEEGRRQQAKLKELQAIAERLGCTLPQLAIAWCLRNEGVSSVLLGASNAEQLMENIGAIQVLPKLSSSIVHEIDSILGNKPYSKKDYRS

Take `Cc1cc(SCCC(=O)O)nc2ccccc12`: the cell count in assay [1] stood at 685. For the same compound, the inhibition (usually the relative decrease from the control value, in per cent) was -18.8% (inactive) in assay [1], -36.7% (inactive) in assay [2], 5.95% (inactive) in assay [4] and -15.2% (inactive) in assay [9]. In [2], this compound had a nuclei count of 201%. The z-score in [3] (setting [10]) is -0.264; in assay [3] (setting [11]) it was 0.626; in assay [3] (setting [12]), 0.219. In addition, the fluorescence slope in assay [5] was -0.488 (inactive); in [7], 0.00621 (inactive). In assay [6], the NADPH fluorescence slope was -4.8e-05 (inactive). Further, the compound was called inactive in assay [8].

For the compound `COc1cc(=O)[nH]c(=O)n1CC(=O)c1ccccc1`, the cell count in assay [1] worked out at 719. Besides, the inhibition in assay [1] was -7.7% (inactive); in assay [2], -4.5% (inactive); in assay [4] it was -2.09% (inactive); in assay [9] it was -0.879% (inactive). The nuclei count in assay [2] was 160%. Also, the figures for the z-score in assay [3] (setting [10]), in [3] (setting [11]) and in assay [3] (setting [12]) were -0.792, 1.02 and 1.07, respectively. In addition, the fluorescence slope in assay [5] is -0.452 (inactive); in assay [7] it was 0.00585 (inactive). Also, the NADPH fluorescence slope in assay [6] is -3.7e-05 (inactive). For the same compound, in assay [8], the result was inactive.

In the case of `CC1(C)Cc2c(C#N)c(SCC(=O)c3ccccc3)nc(N3CCOCC3)c2CS1`, the cell count in assay [1] was determined as 567. Further, the inhibition is -9.1% (inactive) in assay [1], -119% (inactive) in [2], 5.42% (inactive) in assay [4] and 34.2% (inactive) in assay [9]. The same compound registered a nuclei count in [2] of 93.2%. The z-score in assay [3] (setting [10]) was 0.0433; in assay [3] (setting [11]), -1.53; in assay [3] (setting [12]), 0.585. Besides, the values for the fluorescence slope in assay [5] and in [7] were -0.491 (inactive) and 0.00928 (inactive), respectively. For the same compound, in assay [6], the NADPH fluorescence slope was 1.6e-05 (inactive). In assay [8], the call was inactive.

For `C=CCOn1c(=O)c(-c2ccc(OC)cc2)[n+]([O-])c2ccccc21`, the cell count in assay [1] came to 586. In addition, the inhibition was -10.1% (inactive) in assay [1], -77.9% (inactive) in assay [2], 13.9% (inactive) in assay [4] and 19.7% (inactive) in assay [9]. The nuclei count in assay [2] stood at 148%. Moreover, the z-score in assay [3] (setting [10]) is 0.271; in [3] (setting [11]), 0.00215; in assay [3] (setting [12]), -0.813. Also, the values for the fluorescence slope in assay [5] and in assay [7] were -0.416 (inactive) and 0.00502 (inactive), respectively. Further, the NADPH fluorescence slope in assay [6] is -5.2e-05 (inactive). For the same compound, the call in assay [8] was inactive.

Regarding `CCC(=O)Nc1nc2ccccc2n1CCN(C)C`, the cell count in assay [1] worked out at 551. In addition, the inhibition was 4.1% (inactive) in assay [1], -371% (inactive) in [2], -1.98% (inactive) in [4] and -5.07% (inactive) in assay [9]. In assay [2], this compound came in with a nuclei count of 131%. The z-score in assay [3] (setting [10]) was 0.711; in assay [3] (setting [11]) it was 0.524; in assay [3] (setting [12]), -0.675. In addition, the fluorescence slope in [5] is -0.436 (inactive); in [7], 0.00568 (inactive). The NADPH fluorescence slope in assay [6] is -1.7e-05 (inactive). Also, the compound was classed as inactive in assay [8].

Turning to `Cc1ccc(NC(=O)CSc2nnc(-c3ccco3)c(-c3ccco3)n2)cc1`, the cell count in assay [1] was 389. Also, the inhibition is -7.7% (inactive) in assay [1], -155% (inactive) in assay [2], -0.608% (inactive) in assay [4] and 11.9% (inactive) in assay [9]. In addition, in [2], the nuclei count is 183%. Further, the z-score in [3] (setting [10]) was -0.429; in assay [3] (setting [11]), -0.71; in [3] (setting [12]), 1.45. The figures for the fluorescence slope in assay [5] and in assay [7] were -0.453 (inactive) and 0.00329 (inactive), respectively. The NADPH fluorescence slope in [6] is -0.000112 (inactive). Also, the result in assay [8] was inactive.

Take `O=c1cc(O)nc2n1CCCS2`: in [1], the cell count was determined as 698. The inhibition in assay [1] is 0.1% (inactive); in [2], 56.2% (inactive); in assay [4] it was -9.53% (inactive); in assay [9] it was 0.661% (inactive). The compound also displayed a nuclei count in assay [2] of 144%. For the same compound, the z-score in assay [3] (setting [10]) is 1.6; in assay [3] (setting [11]), 0.755; in [3] (setting [12]), 0.757. Further, the fluorescence slope is -0.418 (inactive) in assay [5] and 0.00444 (inactive) in assay [7]. In addition, the NADPH fluorescence slope in assay [6] was -5.5e-05 (inactive). The call in assay [8] was inactive.

As for `CCCSc1nnc(NC(=O)Nc2ccccc2)s1`, the cell count in [1] was 655. Also, the inhibition is -20.6% (inactive) in assay [1], -53.8% (inactive) in assay [2], 5.35% (inactive) in [4] and -6.45% (inactive) in assay [9]. In assay [2], this compound returned a nuclei count of 184%. The z-score in assay [3] (setting [10]) is 0.599; in [3] (setting [11]) it was -1.15; in assay [3] (setting [12]) it was -0.322. Besides, the fluorescence slope in assay [5] was -0.484 (inactive); in assay [7], 0.00763 (inactive). In addition, the NADPH fluorescence slope in [6] is -5.4e-05 (inactive). Further, the call in assay [8] was inactive.

As for `COc1ccc(OC)c(NS(=O)(=O)c2ccc(N3CCCC3=O)cc2)c1`, the cell count in [1] worked out at 645. The inhibition was 24% (active) in [1], -344% (inactive) in assay [2], -3.97% (inactive) in assay [4] and 14% (inactive) in assay [9]. Moreover, the nuclei count in [2] is 139%. For the same compound, the results for the z-score in assay [3] (setting [10]), in [3] (setting [11]) and in assay [3] (setting [12]) were 1.32, -0.903 and -0.414, respectively. For the same compound, the fluorescence slope in assay [5] is -0.465 (inactive); in assay [7] it was 0.00599 (inactive). The NADPH fluorescence slope in assay [6] is -0.000177 (inactive). Moreover, the outcome in [8] was inactive.

On to `CCOC(=O)c1c(-c2cccs2)csc1NC(=O)c1ccncc1`, for which the cell count in [1] came to 469. Further, the inhibition was -0.7% (inactive) in assay [1], -21.4% (inactive) in [2], 4.37% (inactive) in [4] and 12.5% (inactive) in assay [9]. In addition, the nuclei count in assay [2] amounted to 128%. Also, the z-score was 0.172 in [3] (setting [10]), 0.303 in [3] (setting [11]) and -0.644 in [3] (setting [12]). Besides, the fluorescence slope in assay [5] is -0.308 (inactive); in assay [7] it was 0.00693 (inactive). Besides, the NADPH fluorescence slope in assay [6] was -2.8e-05 (inactive). In addition, the call in assay [8] was inactive.

In the case of `Nc1nc2n(n1)C(c1cccs1)CC(c1ccc(Br)cc1)N2` (stereo unspecified), the cell count in [1] stood at 409. Moreover, the inhibition in [1] was -1% (inactive); in [2], -13.7% (inactive); in assay [4], 5.65% (inactive); in assay [9] it was 21.9% (inactive). Also, the nuclei count in assay [2] came out at 149%. The figures for the z-score in assay [3] (setting [10]), in [3] (setting [11]) and in [3] (setting [12]) were -0.806, 0.38 and 0.438, respectively. Moreover, the fluorescence slope in assay [5] is -0.443 (inactive); in assay [7], 0.0057 (inactive). Besides, the NADPH fluorescence slope in assay [6] was -9.3e-05 (inactive). The outcome in assay [8] was inactive.

`Cc1cccc(-n2ncc3c(NCc4ccco4)ncnc32)c1`: the cell count in [1] is 648. Further, the inhibition in [1] is -12.5% (inactive); in [2] it was -84.2% (inactive); in assay [4] it was 11.4% (inactive); in assay [9], 2.88% (inactive). The nuclei count in [2] worked out at 165%. The z-score in assay [3] (setting [10]) was 0.86; in assay [3] (setting [11]), -0.2; in [3] (setting [12]) it was -0.239. Moreover, the fluorescence slope in assay [5] was -0.385 (inactive); in assay [7], 0.00641 (inactive). Moreover, the NADPH fluorescence slope in assay [6] was -4.7e-05 (inactive). In addition, the call in assay [8] was inactive.
